pIC50: −log10 of the molar value.
Tests used:
Entamoeba histolytica = test: Antiamoebic activity against Entamoeba histolytica HM-1:IMSS after 72 hrs by microdilution method
[1] = Octanol-water partition coefficient, log P of the compound; type: physicochemical
HepG2 = test: Cytotoxicity against human HepG2 cells after 48 hrs by MTT assay; type: cell-based; conditions: for pIC50: Homo sapiens, HepG2, 48 h; for inhibition (INH): human, hepg2, 48 h
How it was run: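 HepG2 cells grown in DMEM with 10% heat-inactivated FBS and antibiotics at 37 °C, 5% CO2. Cells seeded at 1.2 × 10^4/well and grown 48 h, then exposed 48 h to 3.13–100 µM compound (DMSO stock diluted in medium). MTT (5 mg/mL) added for 4 h, formazan dissolved in DMSO, A570 read against 655 nm reference. Viability expressed relative to untreated cells; triplicate, repeated thrice.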

Row | pIC50 (Entamoeba histolytica) | logP [1] | SMILES | pIC50 (HepG2) | inhibition (INH) (HepG2)
1 | 5.72 | 5.98 | CC(C)CN1C(=O)/C(=C/c2ccc(Cl)cc2)S/C1=N\c1ccccc1 |  | 
2 | 6.18 | 5.98 | CC(C)CN1C(=O)/C(=C/c2cccc(Cl)c2)S/C1=N\c1ccccc1 | 4.06 | Dose-dependent effect
3 | 5.49 | 5.89 | Cc1ccc(/C=C2\S/C(=N\c3ccccc3)N(CC(C)C)C2=O)cc1 |  | 
4 | 6.02 | 6.34 | CCc1ccc(/C=C2\S/C(=N\c3ccccc3)N(CC(C)C)C2=O)cc1 | 4.07 | Dose-dependent effect
5 | 5.61 | 5.08 | CC(C)CN1C(=O)/C(=C/c2ccc(O)cc2)S/C1=N\c1ccccc1 |  | 
6 | 5.71 | 5.06 | COc1ccc(OC)c(/C=C2\S/C(=N\c3ccccc3)N(CC(C)C)C2=O)c1 |  | 
7 | 6.76 | 5.49 | CC(C)CN1C(=O)/C(=C/c2ccc(N(C)C)cc2)S/C1=N\c1ccccc1 | < 4.00 | Dose-dependent effect
8 | 5.79 |  | Cc1ncc([N+](=O)[O-])n1CCO [METRONIDAZOLE] | < 4.00 | Dose-dependent effect
9 | 5.43 | 6.26 | CC(C)CN1C(=O)/C(=C/c2ccccc2C(F)(F)F)S/C1=N\c1ccccc1 |  | 
10 | 6.86 | 5.32 | CC(C)CN1C(=O)/C(=C/c2ccc([N+](=O)[O-])cc2)S/C1=N\c1ccccc1 | < 4.00 | Dose-dependent effect
11 | 6.22 | 4.4 | CC(C)CN1C(=O)/C(=C/c2ccccn2)S/C1=N\c1ccccc1 | < 4.00 | Dose-dependent effect
12 | 6.96 | 5.81 | Cc1ccsc1/C=C1\S/C(=N\c2ccccc2)N(CC(C)C)C1=O | 4.05 | Dose-dependent effect
13 | 6.36 | 5.06 | COc1ccc(/C=C2\S/C(=N\c3ccccc3)N(CC(C)C)C2=O)cc1OC | < 4.00 | Dose-dependent effect
14 | 6.19 | 4.92 | COc1cc(/C=C2\S/C(=N\c3ccccc3)N(CC(C)C)C2=O)ccc1O | 4.05 | Dose-dependent effect
15 | 4.78 | 5 | CC(C)CN1C(=O)/C(=C/c2ccc3c(c2)OCO3)S/C1=N\c1ccccc1 |  | 
16 | 5.69 | 5.08 | CC(C)CN1C(=O)/C(=C/c2ccccc2O)S/C1=N\c1ccccc1 |  | 
17 | 5.57 | 5.22 | COc1ccc(/C=C2\S/C(=N\c3ccccc3)N(CC(C)C)C2=O)cc1 |  | 

Source: ChEMBL document CHEMBL2062506, “Synthesis, characterization and structure optimization of a series of thiazolidinone derivatives as Entamoeba histolytica inhibitors” (Eur J Med Chem, 2012)
